Laboratory results taken from ChEMBL document CHEMBL3758106, “Antitumor Activity of Americanin A Isolated from the Seeds of Phytolacca americana by Regulating the ATM/ATR Signaling Pathway and the Skp2-p27 Axis in Human Colon Cancer Cells” (J Nat Prod, 2015).

How the values were obtained:
[1] = Antiproliferative activity against human HCT116 cells after 24 to 72 hrs by SRB assay; format: functional, cell-based; settings: HCT-116
Summary of the method: (§1)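 Cells grown in 96-well plates (RPMI 1640; MRC-5 in MEM, 10% FBS, antibiotics) with compound […]; fixed in 10% TCA 30 min at 4 °C, stained 0.4% SRB in 1% acetic acid 1 h, dye dissolved in 10 mM Tris pH 10.0, A515 read; viability as % of solvent control, IC50 by nonlinear regression; mean of three independent experiments.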

[2] = system: HCT-116; assay: Induction of reactive oxygen species in human HCT116 cells at 1 mM after 48 hrs by DCFH-DA staining-based flow cytometric analysis (reference value: 5.1%); format: functional
Summary of the method: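 HCT116 cells seeded overnight, then exposed to test compounds, alone or with NAC, for 48 h in complete medium. Loaded with 20 μM DCFH-DA for 30 min; intracellular ROS in 20 000 cells per group read by flow cytometry as histograms.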

[3] = system: HCT-116; assay: Induction of apoptosis in human HCT116 cells assessed as dead cells at 1 mM after 48 hrs by annexin V-FITC/propidium iodide staining-based flow cytometric analysis (reference value: 4.2%); format: functional
[4] = system: HCT-116; assay: Induction of apoptosis in human HCT116 cells assessed as late apoptotic cells at 1 mM after 48 hrs by annexin V-FITC/propidium iodide staining-based flow cytometric analysis (reference value: 7.2%); format: functional
[5] = system: HCT-116; assay: Induction of apoptosis in human HCT116 cells assessed as viable cells at 1 mM after 48 hrs by annexin V-FITC/propidium iodide staining-based flow cytometric analysis (reference value: 87.4%); format: functional; settings: HCT-116, 48 h, read-out: Activity
[6] = system: HCT-116; assay: Induction of apoptosis in human HCT116 cells assessed as early apoptotic cells at 1 mM after 48 hrs by annexin V-FITC/propidium iodide staining-based flow cytometric analysis (reference value: 1.1%); format: functional
[7] = system: SW480; assay: Antiproliferative activity against human SW480 cells after 24 to 72 hrs by SRB assay; format: functional, cell-based; summary of the method: as §1
[8] = Antiproliferative activity against human HCT15 cells after 24 to 72 hrs by SRB assay; format: functional, cell-based; settings: HCT-15; summary of the method: as §1
[9] = system: RKO; assay: Antiproliferative activity against human RKO cells after 24 to 72 hrs by SRB assay; format: functional, cell-based; summary of the method: as §1
[10] = Antitumor activity against human HCT116 cells xenografted in nude mouse assessed as tumor growth inhibition at 10 mg/kg, ip administered once per week measured on day 41; format: functional; settings: HCT-116, ip, 984 h, read-out: TGI
Summary of the method: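 Nude mice given 2 × 10^6 HCT116 cells subcutaneously in flank; at ~120 mm3 randomised, six per group; ip dosing in 200 μL, test agent 5 or 10 mg/kg three times weekly, irinotecan 10 mg/kg once weekly; tumour volume measured twice weekly to day 41; body weight tracked for toxicity.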

[11] = Antiproliferative activity against human HCT116 cells assessed as cell viability after 24 hrs by SRB assay; format: functional, cell-based; settings: HCT-116, 24 h
Summary of the method: (§2)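 HCT116 cells in 96-well plates exposed 24, 48 or 72 h; TCA fixation, 0.4% SRB staining, dye solubilised in 10 mM Tris pH 10.0, absorbance at 515 nm; viability relative to solvent-treated control.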

[12] = Antiproliferative activity against human HCT116 cells assessed as cell viability after 72 hrs by SRB assay; format: functional, cell-based; settings: HCT-116, 72 h; summary of the method: as §2
[13] = system: K562; assay: Antiproliferative activity against human K562 cells after 24 to 72 hrs by SRB assay; format: functional, cell-based; summary of the method: as §1
[14] = system: A549; assay: Antiproliferative activity against human A549 cells after 24 to 72 hrs by SRB assay; format: functional, cell-based; summary of the method: as §1
[15] = Antiproliferative activity against human HCT116 cells assessed as cell viability after 48 hrs by SRB assay; format: functional, cell-based; settings: HCT-116, 48 h; summary of the method: as §2
[16] = system: MRC5; assay: Cytotoxicity against human MRC5 cells after 24 to 72 hrs by SRB assay; format: cell-based; summary of the method: as §1
[17] = Antiproliferative activity against p53-null human HCT116 cells assessed as cell viability after 72 hrs by SRB assay; format: functional, cell-based; settings: HCT-116, 72 h
Summary of the method: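 p53 wild-type and p53-null HCT116 cells in 96-well plates treated 72 h; SRB assay (TCA fix, SRB stain, Tris pH 10.0 solubilisation, A515); viability vs solvent control, IC50 by nonlinear regression.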

[18] = system: CAKI-1; assay: Antiproliferative activity against human CAKI-1 cells after 24 to 72 hrs by SRB assay; format: functional, cell-based; summary of the method: as §1

COc1ccc([C@@H]2Oc3ccc(/C=C/C=O)cc3O[C@H]2COC(C)=O)cc1OC
IC50 [1]: 5.6 µM

O=C/C=C/c1ccc2c(c1)O[C@@H](CO)[C@H](c1ccc3c(c1)O[C@@H](CO)[C@H](c1ccc(O)c(O)c1)O3)O2
IC50 [1]: 10.9 µM

CC(=O)N[C@@H](CS)C(=O)O [ACETYLCYSTEINE]
Activity [2]: 6%
Activity [3]: 4.9%
Activity [4]: 8.5%
viability at 1000 µM [5]: 85.6%
Activity [6]: 1.1%

CCc1c2c(nc3ccc(OC(=O)N4CCC(N5CCCCC5)CC4)cc13)-c1cc3c(c(=O)n1C2)COC(=O)[C@]3(O)CC [IRINOTECAN]
IC50 [1]: 2 µM
IC50 [7]: 12.3 µM
IC50 [8]: 8.5 µM
IC50 [9]: 6.2 µM
inhibition in vivo at 10 mg/kg [10]: 68.6%

CC(=O)/C=C/C=C/c1ccc2c(c1)O[C@@H](CO)[C@H](c1ccc(O)c(O)c1)O2
IC50 [1]: > 100 µM

COc1ccc([C@@H]2Oc3ccc(/C=C/C=O)cc3O[C@H]2CO)cc1OC
IC50 [1]: 4 µM

O=C/C=C/c1ccc2c(c1)[C@@H](CO)[C@H](c1ccc(O)c(O)c1)O2
IC50 [1]: 10.4 µM

COc1cc([C@@H]2c3cc4c(cc3[C@@H](O[C@@H]3O[C@@H]5CO[C@@H](C)O[C@H]5[C@H](O)[C@H]3O)[C@H]3COC(=O)[C@H]23)OCO4)cc(OC)c1O [ETOPOSIDE]
IC50 [11]: > 20 µM
IC50 [12]: 0.3 µM
IC50 [13]: 6.7 µM
IC50 [1]: 3.3 µM
IC50 [14]: 0.8 µM
IC50 [15]: 2.3 µM
IC50 [16]: > 20 µM
IC50 [17]: 3.1 µM
IC50 [18]: 1.1 µM

COc1ccc([C@@H]2Oc3ccc(C=O)cc3O[C@H]2CO)cc1OC
IC50 [1]: > 100 µM
